In BindingDB's records for doi:10.1128/AAC.00971-08 (Cnrs-Cpbs/Umr 5236, 2009):

Target: Albumin (Homo sapiens, UniProt P02768)
Test: Binding affinity to first site on human serum albumin by SPR
Procedure, shortened: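 SPR on a BIACORE 3000 at 25°C. HSA was amine-coupled to a CM5 chip at 40 µg/ml in 10 mM acetate, pH 5.2. Drug was injected from 400 µM to 0.1 µM in twofold dilutions in PBS with 5% DMSO at 50 µl/min, with 30 s association and 30 s dissociation. Responses were reference-subtracted, read 10 s into the injection and DMSO-corrected. Dose-response curves gave KD or fraction of sites occupied.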

Chain of Albumin (P02768 whole entry): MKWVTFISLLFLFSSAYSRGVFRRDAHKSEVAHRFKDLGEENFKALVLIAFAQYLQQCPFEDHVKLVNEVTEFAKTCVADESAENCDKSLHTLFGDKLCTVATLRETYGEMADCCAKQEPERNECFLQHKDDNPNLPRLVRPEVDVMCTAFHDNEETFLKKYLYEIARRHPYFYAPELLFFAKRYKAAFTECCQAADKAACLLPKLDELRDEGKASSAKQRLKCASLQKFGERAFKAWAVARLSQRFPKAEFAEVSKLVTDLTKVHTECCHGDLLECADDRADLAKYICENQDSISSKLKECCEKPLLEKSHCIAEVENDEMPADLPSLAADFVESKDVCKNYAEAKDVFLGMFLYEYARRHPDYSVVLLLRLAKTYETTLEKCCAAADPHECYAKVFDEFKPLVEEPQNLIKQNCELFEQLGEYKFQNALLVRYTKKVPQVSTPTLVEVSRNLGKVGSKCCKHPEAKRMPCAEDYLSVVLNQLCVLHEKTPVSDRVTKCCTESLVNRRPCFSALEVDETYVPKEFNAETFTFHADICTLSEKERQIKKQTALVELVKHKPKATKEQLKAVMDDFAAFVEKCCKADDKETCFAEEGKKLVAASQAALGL

Kd [µM]	Structure (SMILES)
12	COc1ccc(OC)c(/C=C2\SC(=S)N(C(C(=O)O)c3ccccc3)C2=O)c1 (configuration not stated) [2-[(5Z)-5-[(2,5-dimethoxyphenyl)methylidene]-4-oxo-2-sulfanylidene-3-thiazolidinyl]-2-phenylacetic acid]
12	CN(C)c1ccc(O)c2c1C[C@H]1C[C@H]3[C@H](N(C)C)C(=O)C(C(N)=O)C(=O)[C@@]3(O)C(=O)C1C2=O (some centres not stated) [Klinomycin]
